From ChEMBL document CHEMBL1143122, “Novel analogs of D-e-MAPP and B13. Part 1: synthesis and evaluation as potential anticancer agents” (Bioorg Med Chem, 2008)

Assays:
DU-145 = assay: Antiproliferative activity against human DU145 cells after 48 hrs; format: functional; conditions: DU-145, 48 h
Method in brief: (§1)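 NCI 60-cell screen. Cells were grown in RPMI 1640 with 5% FBS and 2 mM L-glutamine, then plated at 5,000–40,000 cells/well according to doubling time and preincubated for 24 h at 37 °C in 5% CO2. Compounds were dissolved in DMSO at 400× the top final concentration and tested at five 10-fold dilutions from 10−4 to 10−8 M for 48 h. Growth was read spectrophotometrically; GI50 is 50% net protein reduction.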

A549 = assay: Antiproliferative activity against human A549 cells after 48 hrs; format: functional; conditions: A549, 48 h; method in brief: as §1
SW-620 = assay: Antiproliferative activity against human SW620 cells after 48 hrs; format: functional; conditions: SW-620, 48 h
Method in brief: (§2)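 NCI 60-cell-line screen. Lines grown in RPMI 1640 with 5% fetal bovine serum and 2 mM L-glutamine, plated at 5,000–40,000 cells/well according to doubling time, left 24 h at 37 °C in 5% CO2. Drug stocks in DMSO at 400-fold the top final concentration. Five 10-fold dilutions, 10−4 to 10−8 M, incubated 48 h. Growth read spectrophotometrically as net protein; GI50 taken as 50% reduction.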

CCRF-CEM = assay: Antiproliferative activity against human CCRF-CEM cells after 48 hrs; format: functional; method in brief: as §1
OVCAR-3 = assay: Antiproliferative activity against human OVCAR-3 cells after 48 hrs; format: functional; conditions: OVCAR-3, 48 h; method in brief: as §1
T47D = assay: Antiproliferative activity against human T47D cells after 48 hrs; format: functional; method in brief: as §2
RPMI-8226 = assay: Antiproliferative activity against human RPMI8226 cells after 48 hrs; format: functional; conditions: RPMI-8226, 48 h; method in brief: as §1
NCI-H522 = assay: Antiproliferative activity against human NCI-H522 cells after 48 hrs; format: functional; conditions: NCI-H522, 48 h; method in brief: as §1
LOX IMVI = assay: Antiproliferative activity against human LOXIMVI cells after 48 hrs; format: functional; method in brief: as §1
HT-29 = assay: Antiproliferative activity against human HT29 cells after 48 hrs; format: functional; conditions: HT-29, 48 h; method in brief: as §1
NCI-H226 = assay: Antiproliferative activity against human NCI-H226 cells after 48 hrs; format: functional; conditions: NCI-H226, 48 h; method in brief: as §1
UACC-62 = assay: Antiproliferative activity against human UACC62 cells after 48 hrs; format: functional; conditions: UACC-62, 48 h; method in brief: as §2
MCF7 = assay: Antiproliferative activity against human MCF7 cells after 48 hrs; format: functional, cell-based; conditions: MCF7, 48 h
SNB-19 = assay: Antiproliferative activity against human SNB19 cells after 48 hrs; format: functional; conditions: SNB-19, 48 h; method in brief: as §1
SF-295 = assay: Antiproliferative activity against human SF295 cells after 48 hrs; format: functional; conditions: SF-295, 48 h; method in brief: as §1
SK-MEL-2 = assay: Antiproliferative activity against human SKMEL2 cells after 48 hrs; format: functional; conditions: SK-MEL-2, 48 h; method in brief: as §1
UACC-257 = assay: Antiproliferative activity against human UACC257 cells after 48 hrs; format: functional; conditions: UACC-257, 48 h; method in brief: as §2
SK-OV-3 = assay: Antiproliferative activity against human SKOV3 cells after 48 hrs; format: functional; conditions: SK-OV-3, 48 h; method in brief: as §1
SN12C = assay: Antiproliferative activity against human SN12C cells after 48 hrs; format: functional; method in brief: as §1
CAKI-1 = assay: Antiproliferative activity against human CAKI1 cells after 48 hrs; format: functional; conditions: CAKI-1, 48 h; method in brief: as §1
PC-3 = assay: Antiproliferative activity against human PC3 cells after 48 hrs; format: functional; conditions: PC-3, 48 h; method in brief: as §1
HCT-116 = assay: Antiproliferative activity against human HCT116 cells after 48 hrs; format: functional; conditions: HCT-116, 48 h; method in brief: as §1
KM12 = assay: Antiproliferative activity against human KM12 cells after 48 hrs; format: functional; conditions: Homo sapiens, KM12, 48 h; method in brief: as §1
RXF 393 = assay: Antiproliferative activity against human RXF393 cells after 48 hrs; format: functional; conditions: RXF 393, 48 h; method in brief: as §1
M14 = assay: Antiproliferative activity against human M14 cells after 48 hrs; format: functional; conditions: M14, 48 h; method in brief: as §1
NCI-H322M = assay: Antiproliferative activity against human NCI-H322M cells after 48 hrs; format: functional; method in brief: as §1
TK-10 = assay: Antiproliferative activity against human TK10 cells after 48 hrs; format: functional; conditions: TK-10, 48 h; method in brief: as §2
HOP-62 = assay: Antiproliferative activity against human HOP62 cells after 48 hrs; format: functional; conditions: HOP-62, 48 h; method in brief: as §1
HCT-15 = assay: Antiproliferative activity against human HCT15 cells after 48 hrs; format: functional; conditions: Homo sapiens, HCT-15, 48 h; method in brief: as §1
HCC 2998 = assay: Antiproliferative activity against human HCC2998 cells after 48 hrs; format: functional; conditions: HCC 2998, 48 h; method in brief: as §1
A498 = assay: Antiproliferative activity against human A498 cells after 48 hrs; format: functional; conditions: A498, 48 h; method in brief: as §1
MDA-MB-435 = assay: Antiproliferative activity against human MDA-MB-435 cells after 48 hrs; format: functional; conditions: Homo sapiens, MDA-MB-435, 48 h; method in brief: as §1
[1] = read-out: Log LC50 (the source's name) (converted)

CCCCCCCCCCCCCCN[C@H](C)[C@@H](O)c1ccccc1.Cl
GI50 (DU-145): 1480 nM
CC50 (DU-145; [1]): 5.25 µM
TGI (DU-145; read-out: Log TGI (converted)): 2820 nM
GI50 (A549): 1740 nM
CC50 (A549; [1]): 6.31 µM
TGI (A549; read-out: Log TGI (converted)): 3.31 µM
GI50 (SW-620): 2140 nM
LC50 (concentration killing 50% of cells) (SW-620): 7.94 µM
TGI (SW-620; read-out: Log TGI (converted)): 4.17 µM
GI50 (CCRF-CEM): 1450 nM
CC50 (CCRF-CEM; [1]): 7.59 µM
TGI (CCRF-CEM; read-out: Log TGI (converted)): 3.31 µM
GI50 (OVCAR-3): 1740 nM
LC50 (OVCAR-3): 6.03 µM
TGI (OVCAR-3; read-out: Log TGI (converted)): 3.24 µM
GI50 (T47D): 2290 nM
CC50 (T47D; [1]): 7.76 µM
TGI (T47D; read-out: Log TGI (converted)): 4.17 µM
GI50 (RPMI-8226): 3.39 µM
CC50 (RPMI-8226; [1]): 7.24 µM
TGI (RPMI-8226; read-out: Log TGI (converted)): 3.63 µM
GI50 (NCI-H522): 1910 nM
CC50 (NCI-H522; [1]): 6.61 µM
TGI (NCI-H522; read-out: Log TGI (converted)): 3.55 µM
GI50 (LOX IMVI): 1820 nM
LC50 (LOX IMVI): 5.89 µM
TGI (LOX IMVI; read-out: Log TGI (converted)): 3.31 µM
GI50 (HT-29): 1780 nM
LC50 (HT-29): 5.75 µM
TGI (HT-29; read-out: Log TGI (converted)): 3.24 µM
GI50 (NCI-H226): 1860 nM
CC50 (NCI-H226; [1]): 7.08 µM
TGI (NCI-H226; read-out: Log TGI (converted)): 3.63 µM
GI50 (UACC-62): 1820 nM
LC50 (UACC-62): 6.61 µM
TGI (UACC-62; read-out: Log TGI (converted)): 3.47 µM
IC50 (MCF7): 3.5 µM
GI50 (SNB-19): 1740 nM
TGI (SNB-19; read-out: Log TGI (converted)): 3.09 µM
GI50 (SF-295): 1820 nM
LC50 (SF-295): 6.17 µM
TGI (SF-295; read-out: Log TGI (converted)): 3.39 µM
GI50 (SK-MEL-2): 2000 nM
LC50 (SK-MEL-2): 8.13 µM
TGI (SK-MEL-2; read-out: Log TGI (converted)): 3.98 µM
GI50 (UACC-257): 1660 nM
CC50 (UACC-257; [1]): 6.46 µM
TGI (UACC-257; read-out: Log TGI (converted)): 3.31 µM
GI50 (SK-OV-3): 2340 nM
CC50 (SK-OV-3; [1]): 9.77 µM
TGI (SK-OV-3; read-out: Log TGI (converted)): 4.79 µM
GI50 (SN12C): 1780 nM
LC50 (50% net cell kill) (SN12C): 6.76 µM
TGI (SN12C; read-out: Log TGI (converted)): 3.47 µM
GI50 (CAKI-1): 1950 nM
CC50 (CAKI-1; [1]): 5.75 µM
TGI (CAKI-1; read-out: Log TGI (converted)): 3.39 µM
GI50 (PC-3): 1860 nM
LC50 (PC-3): 5.89 µM
TGI (PC-3; read-out: Log TGI (converted)): 3.31 µM
GI50 (HCT-116): 1860 nM
LC50 (HCT-116): 5.75 µM
TGI (HCT-116; read-out: Log TGI (converted)): 3.24 µM
GI50 (KM12): 1820 nM
CC50 (KM12; [1]): 5.62 µM
TGI (KM12; read-out: Log TGI (converted)): 3.16 µM
GI50 (RXF 393): 1380 nM
CC50 (RXF 393; [1]): 5.5 µM
TGI (RXF 393; read-out: Log TGI (converted)): 2750 nM
GI50 (M14): 1860 nM
LC50 (M14): 6.17 µM
TGI (M14; read-out: Log TGI (converted)): 3.39 µM
GI50 (NCI-H322M): 1910 nM
CC50 (NCI-H322M; [1]): 5.89 µM
TGI (NCI-H322M; read-out: Log TGI (converted)): 3.31 µM
GI50 (TK-10): 1860 nM
CC50 (TK-10; [1]): 5.75 µM
TGI (TK-10; read-out: Log TGI (converted)): 3.31 µM
GI50 (HOP-62): 1860 nM
CC50 (HOP-62; [1]): 5.89 µM
TGI (HOP-62; read-out: Log TGI (converted)): 3.31 µM
GI50 (HCT-15): 1820 nM
LC50 (HCT-15): 5.89 µM
TGI (HCT-15; read-out: Log TGI (converted)): 3.24 µM
GI50 (HCC 2998): 1860 nM
CC50 (HCC 2998; [1]): 6.46 µM
TGI (HCC 2998; read-out: Log TGI (converted)): 3.47 µM
GI50 (A498): 3.16 µM
CC50 (A498; [1]): 74.1 µM
TGI (A498; read-out: Log TGI (converted)): 6.46 µM
GI50 (MDA-MB-435): 1780 nM
LC50 (MDA-MB-435): 5.62 µM
TGI (MDA-MB-435; read-out: Log TGI (converted)): 3.16 µM
